# Compound activity from PubChem BioAssay.
# OX1R antag-1 = OX1R (HCRTR1) antagonists, primary screen, fluorescence, CHO/OX1R cells, Fluo-8 calcium, orexin A; Fluo-8 calcium fluorescence; inhibition, % at 5 µM; hit rate 0.43% among 330,000; AID 434989, 2010;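 active = inhibition above its plate's threshold, mean inhibition of all tested compounds on the plate plus 3 SD, cut at about 37% in these data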
# Target sequence (O43613 whole entry, looked up): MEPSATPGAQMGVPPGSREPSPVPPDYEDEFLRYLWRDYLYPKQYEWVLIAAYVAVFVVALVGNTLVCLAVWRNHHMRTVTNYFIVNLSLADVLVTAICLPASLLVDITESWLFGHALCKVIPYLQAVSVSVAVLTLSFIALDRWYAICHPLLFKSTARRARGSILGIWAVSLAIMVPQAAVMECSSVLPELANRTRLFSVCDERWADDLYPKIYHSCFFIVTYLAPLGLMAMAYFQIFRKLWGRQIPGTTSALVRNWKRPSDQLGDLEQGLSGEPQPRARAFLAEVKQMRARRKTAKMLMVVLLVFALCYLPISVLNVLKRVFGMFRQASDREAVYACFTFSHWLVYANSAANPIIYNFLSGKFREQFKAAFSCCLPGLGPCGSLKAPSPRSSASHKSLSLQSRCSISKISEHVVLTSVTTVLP
# TAAR1 agonist = human TAAR1 agonists, primary screen, Fluo-8 calcium fluorescence, CHO RD-HGA16 cells. vehicle wells 0%, saturating PEA agonist 100%. activation, % at 3 µM. hit rate 0.99% among 360,000. AID 624467, 2012;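 active = activation above the mean activation of all test compounds in the run plus 3 SD, cut at about 38% in these data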
# Target sequence (Q96RJ0 whole entry, looked up): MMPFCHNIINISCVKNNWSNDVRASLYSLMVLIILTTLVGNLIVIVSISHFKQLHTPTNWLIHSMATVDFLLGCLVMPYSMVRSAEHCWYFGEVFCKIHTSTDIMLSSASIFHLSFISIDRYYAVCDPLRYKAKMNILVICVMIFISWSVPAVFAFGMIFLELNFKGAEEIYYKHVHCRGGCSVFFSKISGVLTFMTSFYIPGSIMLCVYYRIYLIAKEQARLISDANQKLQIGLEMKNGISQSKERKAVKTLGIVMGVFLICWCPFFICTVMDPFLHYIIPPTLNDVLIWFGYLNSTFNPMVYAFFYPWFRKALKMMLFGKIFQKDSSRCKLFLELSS
#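 Test system: RD-HGA16 (CHO) cells co-expressing Gα16 and hTAAR1 | Doses: Single dose, 3 µM | Schedule: 17-24 h seeding, 75 min 37 °C dye, 30 min RT | Evaluation: % activation from peak over basal fluorescence ratio, DMSO-to-PEA scaled | Technique: Kinetic Fluo-8 calcium fluorescence | Benchmarks: Low control DMSO, high control PEA (EC100)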
# GPR7 antagonist = GPR7 receptor antagonists, primary screen, cell-based, fluorescence, single concentration; hit rate 1.1% among 290,000; AID 1861, 2009; inhibition, % at 4.4 µM; Neuropeptides B/W receptor type 1 (Homo sapiens), P48145; GPR7-expressing cells, fluorescence antagonist assay; in the data active = inhibition above about 16%, passing the limit was not always enough;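 note: cells stimulated with the agonist NPW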
# TAAR1 antag = human TAAR1 antagonists, primary screen, Fluo-8 calcium fluorescence, CHO RD-HGA16 cells; antagonist; inhibition, % at 3 µM; hit rate 1.5% among 360,000; AID 624466, 2012;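 active = inhibition above a per-plate cutoff, the mean inhibition of test compounds on that plate plus 3 SD, cut at about 49% in these data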
#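 Test system: RD-HGA16 CHO cells with stable hTAAR1 and Gα16 / Probe or stimulus: EC80 β-phenethylamine stimulus / Times: seeding 17-24 h prior, 75-min 37 °C, 30-min RT dye loading / Detection: Fluo-8 calcium-sensitive fluorescence / Read-out basis: % inhibition scaled between DMSO and EC80 PEA controls / Repeats: singlicate, one well per test compound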
# OX1R antag-2 = antagonists of human orexin 1 receptor (OX1R). inhibition, % at 6.6 µM. AID 485270, 2010. hit rate 1.8% among 330,000. Orexin/Hypocretin receptor type 1 (Homo sapiens), O43613. OX1R-expressing cells, FRET antagonist read-out; in the data active = inhibition mostly above about 38%, no sharp cut-off; inactive = mostly below about 40%
# CHO parental Ca = ATP-evoked calcium signal inhibitors, parental CHO, primary screen, counter-screen for OX1R antagonist project, cell-based, fluorescence, Fluo-8 calcium dye | hit rate 0.63% among 330,000 | parental CHO-K1, ATP-induced calcium, Fluo-8 fluorescence | inhibition, % at 5.6 µM;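 active = inhibition above that plate's mean sample inhibition plus 3 SD, cut at about 26% in these data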
#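 Material: parental CHO cells / Compound: single nominal dose of 5.6 µM per compound / Signal: Fluo-8 fluorescence / Replicates: singlicate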
# TAAR1 ag conf = human TAAR1 agonists, retest of hits, confirmation, Fluo-8 calcium fluorescence, CHO RD-HGA16 cells. activation, % at 3 µM. scaled: DMSO 0%, maximal phenethylamine 100%. shares compounds with TAAR1 agonist. hit rate 82% among 2,400;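 active = activation above a cutoff set at the run's mean compound activation plus 3 SD, cut at about 39% in these data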
# Ga16 nonsel ag = nonselective calcium mobilization agonists, CHO-Ga16 cells, counter-screen for hTAAR1 agonist project, cell-based, fluorescence, CHO-Ga16 parental line; shares compounds with TAAR1 agonist; Fluo-8 calcium fluorescence; normalized to maximal ATP response, DMSO zero; activation, % at 3 µM; hit rate 50% among 2,400;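 active = activation above the run cutoff, the mean activation over all tested wells plus 3 SD, cut at about 12% in these data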
# TAAR1 desensitize = TAAR1 desensitization by agonist hits, confirmation, counter-screen for TAAR1 agonist project, cell-based, fluorescence, tachyphylaxis. CHO RD-HGA16 hTAAR1, Fluo-8 calcium, beta-PEA response inhibition. hit rate 46% among 2,400. shares compounds with TAAR1 agonist. inhibition, % at 3 µM;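 active = inhibition above the run cutoff, the mean inhibition of all test compounds plus 3 SD, cut at about 49% in these data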;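 note: beta-PEA stimulus applied at its EC80; loss of beta-PEA calcium signal after compound pretreatment read as receptor desensitization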
# Ga16 antag count = inhibition of ATP-evoked calcium response in CHO-Ga16 cells, counter-screen for TAAR1 agonist project, cell-based, fluorescence | shares compounds with TAAR1 agonist | CHO-Ga16 ATP-induced calcium, Fluo-8 fluorescence | inhibition, % at 3 µM | hit rate 39% among 2,400 | AID 651952, 2012;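 active = inhibition above the plate's mean compound inhibition plus 3 SD, computed per plate, cut at about 22% in these data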
# Numbers stand for hits; i = inactive; nt = no result shown. This is a sample that favours compounds with a hit; in the whole collection about 4.6% have one here.
SMILES,OX1R antag-1,TAAR1 agonist,GPR7 antagonist,TAAR1 antag,OX1R antag-2,CHO parental Ca,TAAR1 ag conf,Ga16 nonsel ag,TAAR1 desensitize,Ga16 antag count
CCCCn1c(SCc2cccc([N+](=O)[O-])c2)nc2ccsc2c1=O,i,i,i,i,i,i,nt,nt,nt,nt
O=C(CN(Cc1ccccc1)C(=O)c1csnn1)NCCc1ccccc1,i,75,i,i,i,i,68,i,i,i
O=C(Nc1ccc(F)cc1)N1CCc2ccccc2C1,i,46,i,i,i,i,41,i,i,i
Cn1nc(C(=O)N2CCN(c3ccc(F)cc3)CC2)c2c1-c1ccccc1S(=O)(=O)C2,i,i,i,i,i,i,nt,nt,nt,nt
Cc1ccccc1N1C(=O)c2ccccc2N2C(=O)c3ccccc3C12 (stereo not given),i,i,i,i,i,i,nt,nt,nt,nt
CNC(=O)Nc1cccc2cccnc12,i,i,i,i,i,i,nt,nt,nt,nt
Cc1cc(C)cc(NC(=O)N2CCc3ccccc3C2)c1,nt,58,i,i,nt,nt,67,i,i,i
CCOC(=O)N1CCN(CC(O)COc2c(C)cc(C)cc2C)CC1 (stereo not given),i,i,i,i,i,i,nt,nt,nt,nt
CC1CCCN(C(=S)Nc2ccc(S(=O)(=O)N3CCCCC3)cc2)C1 (stereo not given),i,i,i,i,i,i,nt,nt,nt,nt
O=C1CCc2ccc(NC(=O)C3CC3)cc2N1,i,i,i,i,i,i,nt,nt,nt,nt
C=CCOc1ccc(C(=O)Nc2ccc3c(c2)n(C)c(=O)n3C)cc1,nt,i,i,i,nt,nt,nt,nt,nt,nt
CN(CCc1ccccn1)C1CC(=O)N(c2ccc(Cl)cc2)C1=O (stereo not given),i,68,i,i,i,i,i,i,i,i
CCCCCCCCN1C(=O)[C@H](CC(=O)NCCc2ccccc2OC)C[C@@]2(C(=O)OC)CCCCC=C12,nt,51,nt,i,nt,nt,81,i,65,i
CCOC(=O)c1cc(NC(=O)c2cc(C)on2)cc(C(=O)OCC)c1,i,44,i,i,i,i,i,i,i,i
O=C(CCN1CCCC1Cc1ccccc1)c1ccc2c(c1)OCCO2 (stereo not given),i,87,i,73,i,i,101,i,85,i
O=C(O)C1C2C=CC(C2)C1C(=O)NCCc1ccccc1 (stereo not given),i,84,i,92,i,i,96,i,94,i
Cc1ccccc1NC(=O)CN1CCc2ccccc2C1,i,i,i,i,i,i,nt,nt,nt,nt
CC(=O)C1=CCC(c2ccc(Cl)c(Cl)c2)N(S(=O)(=O)c2ccc(C)cc2)C1 (stereo not given),nt,i,nt,i,nt,nt,nt,nt,nt,nt
COc1ccc(S(=O)(=O)Nc2ccccn2)cc1C(=O)Nc1ccccc1,i,i,i,i,i,i,nt,nt,nt,nt
CN(C[C@@H](Cc1cccc2ccccc12)N(C[C@H](Cc1ccccc1)N(CCc1ccccc1)N=O)N=O)N=O,i,51,i,i,i,i,76,i,i,i
CCOc1cc(S(=O)(=O)Nc2ccc(Cl)cn2)ccc1Cl,i,i,i,i,i,i,nt,nt,nt,nt
CC(=O)N1c2ccc(S(=O)(=O)N3CCCC(C(=O)N4CCCCC4)C3)cc2CC1C (stereo not given),i,i,i,i,i,i,nt,nt,nt,nt
CC(=O)Nc1ccc2ccccc2c1,i,nt,i,nt,i,i,nt,nt,nt,nt
Cc1ccccc1-n1c(=O)cc(N2CCc3ccccc3C2)[nH]c1=O,i,92,i,54,i,i,97,i,80,i
CC1C(=O)N2CCCc3cc(S(=O)(=O)NCCc4ccccc4)cc1c32 (stereo not given),i,51.5,i,i,i,i,66.7,i,i,i
SMILES,OX1R antag-1,TAAR1 agonist,GPR7 antagonist,TAAR1 antag,OX1R antag-2,CHO parental Ca,TAAR1 ag conf,Ga16 nonsel ag,TAAR1 desensitize,Ga16 antag count
C=CCSc1nnc(NC(=O)CN2C(=O)NC3(CCCC3)C2=O)s1,i,i,i,i,i,i,nt,nt,nt,nt
CCC1CCC2(CC1)NNC(=S)NN2,i,i,i,i,i,i,nt,nt,nt,nt
O=C(Nc1ccc(N2CCOCC2)cc1)Nc1ccc(Cl)c(Cl)c1,45,65,i,90,i,51,40,30,89,62
Cc1ccc(Nc2nc(N)nc(CN3CCc4ccccc4C3)n2)cc1,i,52,i,i,i,i,69,i,i,i
COc1cc(C(=O)CCN2CCC(c3ccccc3)C2)cc(OC)c1OC (stereo not given),i,92,i,86,i,i,105,i,96,i
CCCCCCc1cc2cc(-c3nnc(-c4ccccc4O)o3)c(=O)oc2cc1O,i,48,i,i,i,i,48,46,59,60
CNc1nc(SCC(=O)Nc2ccc(Cl)c(Cl)c2)nc(N2CCOCC2)n1,i,i,i,i,i,i,nt,nt,nt,nt
Cc1cc(O)c(NC(=O)c2cccc([N+](=O)[O-])c2)cc1C,i,i,i,i,i,i,nt,nt,nt,nt
C=CCNC(=O)C1CC2Cn3c(nc4cc(C)c(C)cc43)C2N1C (stereo not given),i,i,nt,i,i,i,nt,nt,nt,nt
CCCc1c(-c2ccccc2)ncn1Cc1ccccc1OC,nt,i,nt,i,nt,nt,nt,nt,nt,nt
Cc1cc(NC(=O)C(C)SCC(=O)Nc2nc3c(F)cc(F)cc3s2)no1 (stereo not given),i,i,nt,i,i,i,nt,nt,nt,nt
COc1cccc(-c2c(C(=O)N/N=C/c3ccsc3)nnn2-c2nonc2N)c1,i,128.8,i,i,i,i,145.0,105.8,72.2,29.1
CCOc1ccc(-c2c(C(=O)N/N=C(\C)c3ccco3)nnn2-c2nonc2N)cc1,i,115.0,i,i,i,i,101.3,66.6,i,i
CC1CCCN(S(=O)(=O)c2ccc(NC(=O)C3CC(=O)N(C(C)(C)C)C3)cc2)C1 (stereo not given),i,i,nt,i,i,i,nt,nt,nt,nt
